Screening data: PubChem BioAssay, several laboratories
This is a sample that favours compounds with a hit; in the whole collection about 1.2% have one here.
NPR1 activator = GC-A (human) enzyme activation. AID 1671463. activation, % at 10 µM. hit rate 0.14% among 370,000. HEK293 GC-A cells, cGMP TR-FRET, EC30 ANP; 0% at EC30 ANP, 100% saturating ANP; in the data active means activation above about 40%
CTSL1 counter = counter-screen for PFM18AAP inhibitors: inhibitors of F. hepatica cathepsin L1. recombinant F. hepatica cathepsin L1, Z-Leu-Arg-MCA fluorescence. inhibition, % at 5.96 µM. hit rate 0.49% among 300,000;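 active means inhibition above the mean of all tested compounds plus 3 SD, set per screening campaign, cut at about 17% in these data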;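 further: 0% = plate median of test compound wells and 100% = 1 µM Z-Phe-Ala-diazomethylketone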
ASAP1 inh = inhibitors of human ASAP1 ArfGAP activity | Q9ULH1 | ASAP1-stimulated ARF1 GTP hydrolysis, GDP FP detection | inhibition, % at 16.5 µM | hit rate 0.19% among 360,000; in the data active means inhibition above about 25%;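 further: 0% = vehicle with enzyme and substrate and 100% = no enzyme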
Target sequence (Q9ULH1 325-724 limits assumed): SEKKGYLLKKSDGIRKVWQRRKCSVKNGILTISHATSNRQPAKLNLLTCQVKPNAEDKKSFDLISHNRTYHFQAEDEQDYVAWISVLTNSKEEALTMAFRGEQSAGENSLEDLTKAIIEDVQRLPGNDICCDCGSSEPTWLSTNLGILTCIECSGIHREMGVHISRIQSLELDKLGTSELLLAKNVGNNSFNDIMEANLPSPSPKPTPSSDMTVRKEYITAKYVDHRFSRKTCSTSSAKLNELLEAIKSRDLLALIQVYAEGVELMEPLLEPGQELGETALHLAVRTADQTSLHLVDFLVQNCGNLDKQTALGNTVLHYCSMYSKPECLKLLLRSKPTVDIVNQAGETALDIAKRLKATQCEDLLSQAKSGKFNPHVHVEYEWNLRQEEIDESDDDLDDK
core dimer inh = HCV core protein dimerization inhibition | AID 1899 | hit rate 0.33% among 300,000 | inhibition, % at 5 µM | TR-FRET GST/Flag-core106 dimerization, 1536-well;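 active means inhibition above the mean of all tested compounds plus 3 SD, set per screening campaign, cut at about 45% in these data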
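Test system: GST/Flag-tagged HCV core106 proteins; Medium: KF-containing HEPES buffer, pH 7.45, DTT, CHAPS, BSA; Times: compound-protein-antibody incubation 4 h at 22.5 °C; Detection: TR-FRET 671 and 617 nm emission; Benchmarks: wells lacking GST-core106 and wells with excess unlabelled core106.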
ARFGAP1 inh = inhibits rat ARF GTPase activating protein 1; Arfgap1-stimulated ARF1 GTP hydrolysis, GDP FP detection; inhibition, % at 16.5 µM; hit rate 0.26% among 360,000; AID 651572;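 active means inhibition above a per-plate limit, mean inhibition of low control wells plus 3 SD, cut at about 25% in these data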;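 further: 0% = DMSO wells with enzyme and 100% = wells lacking Arfgap1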
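system = rat Arfgap1 catalytic domain, aa 1-136 | technique = FP, GDP Alexa 633 tracer displaced from anti-GDP antibody, 620/688 nm | compound = one concentration, 16.5 µM, DMSO 1.26% | medium = HEPES-based buffer, pH 7.5 | timing = compound-enzyme preincubation 20 min, reaction 120 min, detection 60 min, 25 °C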
GC-B act = GC-B (human) receptor activation. P20594. HEK293-GC-B cells, CNP EC30, cGMP TR-FRET; 0% at EC30 CNP, 100% saturating CNP. activation, % at 10 µM. hit rate 0.11% among 370,000. AID 1920062;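 active means activation at 10 µM reaching about 35% in either raw or pattern-adjusted values, limit read from the data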
Active calls of the source: *.

How did COC(=O)c1ccccc1NC(=O)CN1C(=O)C2CCCN2c2ncc(Cl)cc21 (stereo not given) do in these assays?
CTSL1 counter: 1.6; core dimer inh: 49.9*

How did O=C(c1ccco1)N(Cc1cc2ccccc2[nH]c1=O)C1CCCCC1 do in these assays?
NPR1 activator: -7.3; CTSL1 counter: 1.5; ASAP1 inh: 2.5; core dimer inh: 8.8; ARFGAP1 inh: -4.4; GC-B act: -15.9

How did Cc1ccccc1NC(=O)CC1S/C(=N/c2nccs2)N(C)C1=O (stereo not given) do in these assays?
NPR1 activator: -2.7; CTSL1 counter: -1.7; ASAP1 inh: 1.4; core dimer inh: -7.1; ARFGAP1 inh: -1.2; GC-B act: 1.0

Results for COc1ccc(NC(=O)CN2C(=O)C3CC=CCC3C2=O)cc1Cl (stereo not given) ?
NPR1 activator: 3.2; ASAP1 inh: -3.4; ARFGAP1 inh: -3.1; GC-B act: 3.9

What do the screens show for `COC(=O)c1ccccc1NC(=O)c1ccc(-c2ccccc2F)o1`?
NPR1 activator: -8.7; CTSL1 counter: -0.2; ASAP1 inh: -10.4; core dimer inh: -2.9; ARFGAP1 inh: 5.9; GC-B act: 2.7

How did O=C1ON=C(c2ccccc2)/C1=C\c1ccco1 do in these assays?
NPR1 activator: 27.4; CTSL1 counter: -4.2; ASAP1 inh: 0.5; core dimer inh: 6.8; ARFGAP1 inh: 8.9; GC-B act: 41.8*

What do the screens show for `COc1ccc(NC(=O)CN(C)C(=O)c2cc3c(s2)CCC3)cc1`?
CTSL1 counter: 0.0; core dimer inh: 69.6*

What do the screens show for `C#Cc1cccc(C(=O)NC2CCCN(C3Cc4ccccc4C3)C2)c1` (stereo not given)?
NPR1 activator: -1.5; CTSL1 counter: 1.4; ASAP1 inh: -15.2; core dimer inh: 5.9; ARFGAP1 inh: -0.5; GC-B act: 0.4

How did CCOC(=O)c1cccc(NC(=O)CS(=O)(=O)Cc2nc(-c3cccc(OC)c3)oc2C)c1 do in these assays?
NPR1 activator: 25.5; CTSL1 counter: -2.2; ASAP1 inh: 11.9; core dimer inh: 0.3; ARFGAP1 inh: -4.1; GC-B act: 37.0*

What do the screens show for `Cc1cc(C(=O)OCC(=O)c2ccc(Cl)c([N+](=O)[O-])c2)c2cccc(C)c2n1`?
NPR1 activator: 7.6; CTSL1 counter: -2.2; ASAP1 inh: -5.3; core dimer inh: 46.4*; ARFGAP1 inh: -6.1; GC-B act: 2.8

Results for CCOc1cc2c(cc1OC)C(c1cccc([N+](=O)[O-])c1)NCC2 (stereo not given) ?
NPR1 activator: 5.6; CTSL1 counter: -4.3; ASAP1 inh: 3.8; core dimer inh: -2.1; ARFGAP1 inh: -3.4; GC-B act: 2.2

Results for CCOC(=O)N1CCN(C(=O)CSCC(=O)Nc2nc(-c3ccc(Cl)s3)cs2)CC1 ?
NPR1 activator: 42.2*; CTSL1 counter: 3.6; ASAP1 inh: 5.2; core dimer inh: 5.5; ARFGAP1 inh: 3.4; GC-B act: -7.3

How did CC(C)(C)OC(=O)N1CCC(C(=O)Nc2ccc(C(=O)N3CCCC3)cc2)CC1 do in these assays?
NPR1 activator: -0.6; ASAP1 inh: 7.3; ARFGAP1 inh: -3.4; GC-B act: 4.0

How did O=C(Oc1ccnc2cc(Cl)ccc12)N1CCCCCC1 do in these assays?
NPR1 activator: 12.6; CTSL1 counter: -0.8; ASAP1 inh: -1.9; core dimer inh: 2.3; ARFGAP1 inh: 0.6; GC-B act: -7.7

How did CN(C)CCCN(C(=O)CCSc1ccccc1)c1nc2cc3c(cc2s1)OCO3 do in these assays?
NPR1 activator: -3.5; CTSL1 counter: 0.5; ASAP1 inh: -1.6; core dimer inh: -10.8; ARFGAP1 inh: 4.6; GC-B act: -8.1

Results for Cc1ccc2nc(NC(=O)C3CCN(S(=O)(=O)c4cc([N+](=O)[O-])ccc4Cl)CC3)sc2c1 ?
NPR1 activator: 2.9; CTSL1 counter: -2.4; ASAP1 inh: -5.5; core dimer inh: 65.7*; ARFGAP1 inh: -2.6; GC-B act: 1.4
